Laboratory results taken from ChEMBL document CHEMBL5108061, “Lectin-Targeted Prodrugs Activated by Pseudomonas aeruginosa for Self-Destructive Antibiotic Release” (J Med Chem, 2022).
Values after ≈ are worked out from the molar mass of the structure shown.

What was measured:
[1] = biological target: T1, PA-I galactophilic lectin (Pseudomonas aeruginosa (strain ATCC 15692 / PAO1 / 1C / PRS 101 / LMG12228), UniProt Q05097); assay: Competitive binding affinity to recombinant Pseudomonas aeruginosa LecA expressed in Escherichia coli BL21(DE3) incubated for 30 to 60 mins by fluorescent polarization assay
T1 sequence (Q05097 whole entry): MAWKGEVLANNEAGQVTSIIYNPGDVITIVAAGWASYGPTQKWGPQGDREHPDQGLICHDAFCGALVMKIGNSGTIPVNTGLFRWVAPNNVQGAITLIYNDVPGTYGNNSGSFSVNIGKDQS
Method in brief: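 Recombinant LecA (E. coli BL21(DE3), galactosyl-sepharose purified) at 40 μM with 20 nM fluorescein-galactoside reporter in TBS/Ca pH 7.4; compounds serially diluted with 30% DMSO co-solvent, technical triplicates; 30–60 min at 22 °C; fluorescence polarization (ex 485/em 535); four-parameter fit with plateaus fixed by pNP-β-D-Gal control; ≥3 independent experiments.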

[2] = biological target: Fucose-binding lectin PA-IIL (Pseudomonas aeruginosa (strain ATCC 15692 / DSM 22644 / CIP 104116 / JCM14847 / LMG 12228 / 1C / PRS 101 / PAO1), UniProt Q9HYN5); assay: Competitive binding affinity to recombinant Pseudomonas aeruginosa PAO1 LecB expressed in Escherichia coli BL21(DE3) incubated for 4 to 8 hrs by fluorescent polarization assay
Sequence of Fucose-binding lectin PA-IIL (Q9HYN5 whole entry): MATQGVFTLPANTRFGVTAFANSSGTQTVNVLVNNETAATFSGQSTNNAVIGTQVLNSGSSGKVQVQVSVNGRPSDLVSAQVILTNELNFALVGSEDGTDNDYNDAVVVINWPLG

[3] = biological target: T2, Elastase (Pseudomonas aeruginosa (strain ATCC 15692 / PAO1 / 1C / PRS 101 / LMG12228), UniProt P14756); assay: Prodrug activation assessed as LasB-mediated drug release in Pseudomonas aeruginosa PA14 cell supernatant in presence of human blood plasma and measured for 3 hrs by HPLC-MS analysis; format: cell-free
T2 sequence (P14756 whole entry): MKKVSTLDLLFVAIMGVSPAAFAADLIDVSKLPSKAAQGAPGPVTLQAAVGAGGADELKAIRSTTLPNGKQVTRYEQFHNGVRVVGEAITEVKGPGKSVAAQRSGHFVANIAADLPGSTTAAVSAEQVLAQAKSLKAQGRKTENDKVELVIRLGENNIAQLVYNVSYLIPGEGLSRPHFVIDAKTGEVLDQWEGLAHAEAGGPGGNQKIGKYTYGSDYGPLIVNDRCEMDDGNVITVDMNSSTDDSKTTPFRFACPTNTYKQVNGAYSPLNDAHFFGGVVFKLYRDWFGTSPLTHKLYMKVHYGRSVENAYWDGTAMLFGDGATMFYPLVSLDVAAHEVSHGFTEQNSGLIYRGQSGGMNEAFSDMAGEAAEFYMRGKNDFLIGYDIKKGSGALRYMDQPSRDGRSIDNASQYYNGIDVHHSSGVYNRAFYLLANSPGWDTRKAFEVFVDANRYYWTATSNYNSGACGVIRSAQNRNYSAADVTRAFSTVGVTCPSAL

[4] = Stability of compound in human blood plasma spiked with Pseudomonas aeruginosa PA14 matrix assessed as hydrolysis of prodrug and measured upto 3 hrs by HPLC-MS/MS analysis; format: ADME, cell-free
[5] = tested on: Pseudomonas aeruginosa; assay: (§1) Antibacterial activity against Pseudomonas aeruginosa PA14 assessed inhibition of bacterial growth preincubated for 10 mins in PBS buffer followed by overnight grown bacterial culture addition incubated for 18 to 20 hrs by broth microdilution method; format: functional
Method in brief: (§2)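 Prodrug serial dilutions in PBS/20% DMSO (1 mM to 1.9 μM) were diluted about 1:20 into matrix. Matrices: plasma 5 mL + PA14 LB-culture sterile filtrate 1 mL + PBS 4 mL; filtrate 1 mL + PBS 9 mL; PBS alone; plasma 5 mL + LB 1 mL + PBS 4 mL. Preincubation was 3 h at 37 °C, or <10 min at room temperature.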

[6] = tested on: Pseudomonas aeruginosa; assay: (§3) Antibacterial activity against Pseudomonas aeruginosa PA14 assessed inhibition of bacterial growth preincubated for 3 hrs in PBS buffer followed by overnight grown bacterial culture addition incubated for 18 to 20 hrs by broth microdilution method; format: functional; details: time 21-23 hrs; method in brief: as §2
[7] = tested on: Pseudomonas aeruginosa; assay: as §1, with “mins in matrix containing human blood plasma spiked with Pseudomonas aeruginosa cell culture supernatant” for “mins”; format: functional; method in brief: as §2
[8] = tested on: Pseudomonas aeruginosa; assay: (§4) Antibacterial activity against Pseudomonas aeruginosa PA14 assessed inhibition of bacterial growth preincubated for 3 hrs in matrix containing 50% human blood plasma and 10% Pseudomonas aeruginosa cell culture supernatant in PBS followed by overnight grown bacterial culture addition incubated for 18 to 20 hrs by broth microdilution method; format: functional; details: time 21-23 hrs; method in brief: as §2
[9] = tested on: Pseudomonas aeruginosa; assay: as §4, with “containing” for “containing 50%”, “spiked with” for “and 10%”, “PBS buffer” for “PBS”; format: functional; method in brief: as §2
[10] = tested on: Pseudomonas aeruginosa; assay: as §3, with “3 hrs in matrix containing Pseudomonas aeruginosa cell culture supernatant in PBS” for “3 hrs in PBS”; format: functional; details: time 21-23 hrs; method in brief: as §2
[11] = tested on: Pseudomonas aeruginosa; assay: (§5) Antibacterial activity against Pseudomonas aeruginosa PA14 assessed inhibition of bacterial growth preincubated for 10 mins in matrix containing human blood plasma spiked with fresh LB medium in PBS followed by overnight grown bacterial culture addition incubated for 18 to 20 hrs by broth microdilution method; format: functional; method in brief: as §2
[12] = tested on: Pseudomonas aeruginosa; assay: as §5, with “3 hrs” for “10 mins”; format: functional; details: time 21-23 hrs; method in brief: as §2
[13] = biological target: T2, Elastase; assay: Prodrug activation assessed as LasB- mediated drug release in Pseudomonas aeruginosa PA14 cell supernatant and measured after 24 hrs by HPLC-MS analysis
[14] = tested on: Pseudomonas aeruginosa; assay: Antibacterial activity against Pseudomonas aeruginosa PA14 assessed inhibition of bacterial growth incubated for 18 to 20 hrs by broth microdilution method; format: functional; details: time 18-20 hrs
Method in brief: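 Broth microdilution per EUCAST in Müller-Hinton broth II, no matrix preincubation. […] Inoculum from overnight LB-agar colonies adjusted to OD600 0.08–0.13, diluted 1:100, final 5 × 10^5 cfu/mL.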

[15] = Stability in mouse plasma assessed as half life at 1 uM and measured upto 240 mins by HPLC-MS/MS analysis; format: ADME, cell-free; details: 4 h
Method in brief: (§6)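 Compound at 1 μM final in prewarmed mouse or human plasma (pH 7.4), 37 °C, sampled at 0–240 min; extracted with acetonitrile containing caffeine internal standard; HPLC-MS/MS, peak area normalized to internal standard and time 0; procaine and procainamide controls; ≥3 independent repeats.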

[16] = Stability in human plasma assessed as half life at 1 uM and measured upto 240 mins by HPLC-MS/MS analysis; format: ADME, cell-free; details: 4 h; method in brief: as §6
[17] = Protein binding in CD-1 mouse plasma at 1 uM incubated for incubated for 2 hrs by HPLC-MS/MS analysis; format: ADME, cell-free
Method in brief: (§7)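 Rapid equilibrium dialysis; compound at 1 μM final in pooled CD-1 mouse plasma or pooled mixed-gender human plasma, dialysed against buffer; naproxen as high-binding control.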

[18] = Protein binding in human plasma at 1 uM incubated for incubated for 2 hrs by HPLC-MS/MS analysis; format: ADME, cell-free; method in brief: as §7
[19] = tested on: A549; assay: Cytotoxicity against human A549 cells assessed as reduction in cell viability incubated for 24 hrs by MTT assay
[20] = Metabolic stability in mouse liver microsomes assessed as half life at 100 uM preincubated for 5 mins followed by NADPH addition and measured upto 60 mins by HPLC-MS/MS analysis; format: ADME, Microsome; details: time 65 min
Method in brief: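 Thawed mouse liver microsomes (20 mg/mL stock) were pre-incubated with compound (100 μM stock) in 100 mM phosphate buffer for 5 min at 37 °C. Reactions were started with NADPH (20 mM stock) and run in triplicate at 37 °C with shaking. Samples taken at 0, 5, 15, 30 and 60 min were quenched with acetonitrile and analysed by HPLC-MS/MS. Peak areas were normalised to 0 min, and half-life came from linear regression.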

[21] = Metabolic stability in mouse liver microsomes assessed as intrinsic clearance measured per mg protein at 100 uM preincubated for 5 mins followed by NADPH addition and measured upto 60 mins by HPLC-MS/MS analysis; format: ADME, Microsome; details: time 65 min, read-out: CLH
Method in brief: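 Mouse liver microsomes (5 μL of 20 mg/mL) were mixed with 2 μL of 100 μM compound in 100 mM phosphate buffer and warmed 5 min at 37 °C. NADPH (10 μL of 20 mM) started the reaction, run in triplicate at 150 rpm. Samples were quenched with acetonitrile at 0–60 min and read by HPLC-MS/MS. Half-life came from linear regression of the 0-min-normalized areas, and CLint was derived from it.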

[22] = Drug uptake in human A549 cells assessed as intracellular accumulation at 10 ug/ml incubated for 15 to 60 mins by HPLC-MS/MS analysis; format: ADME, cell-based; details: time 15-60 min, dose 10 µg/ml
Method in brief: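 A549 cells grown to 95% confluence in DMEM/10% FCS, exposed to 10 μg/mL compound for 15, 30 and 60 min at 37 °C; washed twice with PBS, lysed in MeOH; medium, washes and extracts extracted with MeOH containing caffeine internal standard and quantified by HPLC-MS/MS against calibration/QC samples; technical duplicates, two biological replicates.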

MIC [14] [µM] | SMILES | IC50 [1] [µM] | Drug metabolism [3] | Stability [4] | MIC [5] [µM] | MIC [6] [µM] | MIC [7] [µM] | MIC [8] [µM] | MIC [9] [µM] | MIC [10] [µM] | MIC [11] [µM] | MIC [12] [µM] | t1/2 [15] [h] | t1/2 [16] [h] | other results
– | O=[N+]([O-])c1ccc(O[C@@H]2O[C@H](CO)[C@H](O)[C@H](O)[C@H]2O)cc1 | 61.9 | – | – | – | – | – | – | – | – | – | – | – | – | –
– | CC(C)C[C@H](NC(=O)CNC(=O)[C@H](C)NC(=O)c1ccc(S(=O)(=O)NC[C@H]2O[C@@H](C)[C@@H](O)[C@@H](O)[C@@H]2O)cc1)C(=O)N[C@@H](C)C(=O)N1CCN(c2cc3c(cc2F)c(=O)c(C(=O)O)cn3C2CC2)CC1 | – | Metabolite_Notdetected | Stable | > 25 | > 25 | ≥ 25 | ≥ 25 | ≥ 25 | ≥ 25 | ≥ 25 | ≥ 25 | – | – | IC50 [2]: 4.63 µM
58 (≈ 29.9 µg/mL) | CC(C)C[C@H](N)C(=O)N[C@@H](C)C(=O)N[C@H]1CCN(c2cc3c(cc2F)c(=O)c(C(=O)O)cn3C2CC2)C1 | – | – | – | – | – | – | – | – | – | – | – | – | – | Drug metabolism [13]: Metabolite_Notdetected
– | CC(C)C[C@H](NC(=O)CNC(=O)[C@H](C)NC(=O)c1ccc(S[C@@H]2O[C@H](CO)[C@H](O)[C@H](O)[C@H]2O)cc1)C(=O)N[C@@H](C)C(=O)N[C@H]1CCN(c2cc3c(cc2F)c(=O)c(C(=O)O)cn3C2CC2)C1 | 29.8 | Metabolite_Detected | Stable | > 25 | > 25 | 0.195 (≈ 0.184 µg/mL) | 0.1 (≈ 0.0942 µg/mL) | 0.78 (≈ 0.735 µg/mL) | 0.195 (≈ 0.184 µg/mL) | ≥ 25 | 0.78 (≈ 0.735 µg/mL) | > 4 | > 4 | PPB [17]: 74%; PPB [18]: 97.2%; IC50 [19]: 21.7 µM
28 (≈ 14.8 µg/mL) | CC(C)C[C@H](N)C(=O)N[C@@H](C)C(=O)NC[C@H]1CCN(c2cc3c(cc2F)c(=O)c(C(=O)O)cn3C2CC2)C1 | – | – | – | – | – | – | – | – | – | – | – | – | – | –

SMILES | MIC [14] [µM] | IC50 [1] [µM] | Drug metabolism [3] | Stability [4] | MIC [5] [µM] | MIC [6] [µM] | MIC [7] [µM] | MIC [8] [µM] | MIC [9] [µM] | MIC [10] [µM] | MIC [11] [µM] | MIC [12] [µM] | t1/2 [15] [h] | t1/2 [16] [h] | other results
Cl.N[C@H]1CCN(c2cc3c(cc2F)c(=O)c(C(=O)O)cn3C2CC2)C1 | 0.027 | – | – | – | – | – | – | – | – | – | – | – | > 4 | 2.25 | half-life at 100 µM [20]: > 1 h; microsomal CLint at 100 µM [21]: < 23 µL/min/mg; Drug uptake [22]: 2000 ng/mL
